The compounds below were run against T1, Protein cereblon/3-hydroxy-3-methylglutaryl-coenzyme A reductase (Cricetulus griseus, UniProt P00347+G3H338) (assay: Protac activity at CRBN/HMGCR in Insig-1/Insig-2 deficient Chinese hamster SRD15 cells assessed as induction of HMGCR degradation after 16 hrs by immunoblotting analysis).
T1 sequence (P00347 whole entry): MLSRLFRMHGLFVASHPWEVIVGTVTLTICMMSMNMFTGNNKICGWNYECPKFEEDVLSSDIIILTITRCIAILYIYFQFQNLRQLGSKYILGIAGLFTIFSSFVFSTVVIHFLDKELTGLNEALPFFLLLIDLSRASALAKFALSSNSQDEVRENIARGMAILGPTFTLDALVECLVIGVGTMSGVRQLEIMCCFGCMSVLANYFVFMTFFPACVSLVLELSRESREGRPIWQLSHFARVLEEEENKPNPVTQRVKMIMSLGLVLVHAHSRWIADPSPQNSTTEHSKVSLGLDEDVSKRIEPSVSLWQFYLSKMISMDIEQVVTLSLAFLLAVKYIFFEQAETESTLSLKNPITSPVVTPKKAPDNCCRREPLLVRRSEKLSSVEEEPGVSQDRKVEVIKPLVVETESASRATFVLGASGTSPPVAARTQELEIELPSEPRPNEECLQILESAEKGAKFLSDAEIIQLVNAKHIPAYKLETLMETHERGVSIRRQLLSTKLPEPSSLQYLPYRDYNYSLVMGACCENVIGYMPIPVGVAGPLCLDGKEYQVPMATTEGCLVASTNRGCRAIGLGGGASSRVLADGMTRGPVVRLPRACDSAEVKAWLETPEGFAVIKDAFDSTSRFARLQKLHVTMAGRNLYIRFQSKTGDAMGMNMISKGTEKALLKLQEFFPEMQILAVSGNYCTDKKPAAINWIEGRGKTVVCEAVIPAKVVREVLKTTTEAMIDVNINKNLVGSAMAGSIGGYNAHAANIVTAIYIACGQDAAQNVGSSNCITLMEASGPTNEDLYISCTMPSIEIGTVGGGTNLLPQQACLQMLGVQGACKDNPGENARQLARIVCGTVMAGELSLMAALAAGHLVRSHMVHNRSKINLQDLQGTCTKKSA
T1 sequence (G3H338 whole entry): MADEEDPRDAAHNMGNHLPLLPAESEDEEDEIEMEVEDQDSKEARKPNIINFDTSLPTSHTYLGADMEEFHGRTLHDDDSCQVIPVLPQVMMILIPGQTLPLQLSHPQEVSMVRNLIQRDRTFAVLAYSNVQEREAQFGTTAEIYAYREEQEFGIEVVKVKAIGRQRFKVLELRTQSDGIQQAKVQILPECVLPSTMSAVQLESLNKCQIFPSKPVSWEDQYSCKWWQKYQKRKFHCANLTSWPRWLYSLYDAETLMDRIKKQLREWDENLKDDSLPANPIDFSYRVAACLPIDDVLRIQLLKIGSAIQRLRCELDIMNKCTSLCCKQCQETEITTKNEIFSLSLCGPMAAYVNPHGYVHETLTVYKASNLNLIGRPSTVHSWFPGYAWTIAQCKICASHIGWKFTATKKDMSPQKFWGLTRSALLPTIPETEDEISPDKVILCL
Outline: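 SRD15 cells treated with compound at varying concentrations for 16 h, final DMSO ≤0.1%; RIPA lysates (Lowry protein) immunoblotted for HMGCR, densitometry normalized to actin, DMSO set to 1; DC50 = concentration giving 50% loss versus DMSO, fitted to dose-response curve, mean of 3 independent experiments.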

Compound	DC50
CC(C)c1c(C(=O)Nc2ccccc2)c(-c2cccc(OCCCCCc3cn(CCOCCOCCNc4cccc5c4C(=O)N(C4CCC(=O)NC4=O)C5=O)nn3)c2)c(-c2ccc(F)cc2)n1CC[C@@H](O)C[C@@H](O)CC(=O)O (stereo partly drawn)	> 3000 nM
CC(C)c1c(C(=O)Nc2ccccc2)c(-c2cccc(OCCCCCc3cn(CCOCCOCCOCCOCCNc4cccc5c4C(=O)N(C4CCC(=O)NC4=O)C5=O)nn3)c2)c(-c2ccc(F)cc2)n1CC[C@@H](O)C[C@@H](O)CC(=O)O (stereo partly drawn)	500 nM
CC(C)c1c(C(=O)Nc2ccccc2)c(-c2cccc(OCCCc3cn(CCCCCCOCC#Cc4cccc5c4CN(C4CCC(=O)NC4=O)C5=O)nn3)c2)c(-c2ccc(F)cc2)n1CC[C@@H](O)C[C@@H](O)CC(=O)O (stereo partly drawn)	200 nM
CC(C)c1c(C(=O)Nc2ccccc2)c(-c2cccc(OCCCc3cn(CCCCOCC#Cc4cccc5c4CN(C4CCC(=O)NC4=O)C5=O)nn3)c2)c(-c2ccc(F)cc2)n1CC[C@@H](O)C[C@@H](O)CC(=O)O (stereo partly drawn)	> 3000 nM
CC(C)c1c(C(=O)Nc2ccccc2)c(-c2cccc(OCCCc3cn(CCOCCOCCOCCOCCOCCNc4cccc5c4C(=O)N(C4CCC(=O)NC4=O)C5=O)nn3)c2)c(-c2ccc(F)cc2)n1CC[C@@H](O)C[C@@H](O)CC(=O)O (stereo partly drawn)	200 nM
CC(C)c1c(C(=O)Nc2ccccc2)c(-c2cccc(OCCCCc3cn(CCOCCOCCOCCOCCNc4ccc5c(c4)C(=O)N(C4CCC(=O)NC4=O)C5=O)nn3)c2)c(-c2ccc(F)cc2)n1CC[C@@H](O)C[C@@H](O)CC(=O)O (stereo partly drawn)	> 3000 nM
CC(C)c1c(C(=O)Nc2ccccc2)c(-c2cccc(OCCCc3cn(CCOCC#Cc4cccc5c4CN(C4CCC(=O)NC4=O)C5=O)nn3)c2)c(-c2ccc(F)cc2)n1CC[C@@H](O)C[C@@H](O)CC(=O)O (stereo partly drawn)	> 3000 nM
CC(C)c1c(C(=O)Nc2ccccc2)c(-c2cccc(OCCCc3cn(CCCCCCOCCCc4cccc5c4CN(C4CCC(=O)NC4=O)C5=O)nn3)c2)c(-c2ccc(F)cc2)n1CC[C@@H](O)C[C@@H](O)CC(=O)O (stereo partly drawn)	500 nM
CC(C)c1c(C(=O)Nc2ccccc2)c(-c2cccc(OCCCCc3cn(CCOCCOCCOCCNc4ccc5c(c4)C(=O)N(C4CCC(=O)NC4=O)C5=O)nn3)c2)c(-c2ccc(F)cc2)n1CC[C@@H](O)C[C@@H](O)CC(=O)O (stereo partly drawn)	> 3000 nM
CC(C)c1c(C(=O)Nc2ccccc2)c(-c2cccc(OCCCCCc3cn(CCOCCOCCOCCNc4cccc5c4C(=O)N(C4CCC(=O)NC4=O)C5=O)nn3)c2)c(-c2ccc(F)cc2)n1CC[C@@H](O)C[C@@H](O)CC(=O)O (stereo partly drawn)	1800 nM
CC(C)c1c(C(=O)Nc2ccccc2)c(-c2cccc(OCCCCc3cn(CCOCCOCCOCCOCCOCCNc4cccc5c4C(=O)N(C4CCC(=O)NC4=O)C5=O)nn3)c2)c(-c2ccc(F)cc2)n1CC[C@@H](O)C[C@@H](O)CC(=O)O (stereo partly drawn)	> 3000 nM
CC(C)c1c(C(=O)Nc2ccccc2)c(-c2cccc(OCCCCCCCc3cn(CCCCCCCNc4cccc5c4C(=O)N(C4CCC(=O)NC4=O)C5=O)nn3)c2)c(-c2ccc(F)cc2)n1CC[C@@H](O)C[C@@H](O)CC(=O)O (stereo partly drawn)	500 nM
CC(C)c1c(C(=O)Nc2ccccc2)c(-c2cccc(OCCCCCc3cn(CCOCCOCCOCCOCCOCCNc4cccc5c4C(=O)N(C4CCC(=O)NC4=O)C5=O)nn3)c2)c(-c2ccc(F)cc2)n1CC[C@@H](O)C[C@@H](O)CC(=O)O (stereo partly drawn)	600 nM
CC(C)c1c(C(=O)Nc2ccccc2)c(-c2cccc(OCCCc3cn(CCCCCCCOCC#Cc4cccc5c4CN(C4CCC(=O)NC4=O)C5=O)nn3)c2)c(-c2ccc(F)cc2)n1CC[C@@H](O)C[C@@H](O)CC(=O)O (stereo partly drawn)	700 nM
CC(C)c1c(C(=O)Nc2ccccc2)c(-c2cccc(OCCCCCc3cn(CCOCCOCCOCCNc4ccc5c(c4)C(=O)N(C4CCC(=O)NC4=O)C5=O)nn3)c2)c(-c2ccc(F)cc2)n1CC[C@@H](O)C[C@@H](O)CC(=O)O (stereo partly drawn)	> 3000 nM

Continued, values first:

DC50	Compound
> 3000 nM	CC(C)c1c(C(=O)Nc2ccccc2)c(-c2cccc(OCCCCc3cn(CCOCCOCCNc4cccc5c4C(=O)N(C4CCC(=O)NC4=O)C5=O)nn3)c2)c(-c2ccc(F)cc2)n1CC[C@@H](O)C[C@@H](O)CC(=O)O (stereo partly drawn)
> 3000 nM	CC(C)c1c(C(=O)Nc2ccccc2)c(-c2cccc(OCCCCc3cn(CCOCCOCCOCCNc4cccc5c4C(=O)N(C4CCC(=O)NC4=O)C5=O)nn3)c2)c(-c2ccc(F)cc2)n1CC[C@@H](O)C[C@@H](O)CC(=O)O (stereo partly drawn)
> 3000 nM	CC(C)c1c(C(=O)Nc2ccccc2)c(-c2cccc(OCCCc3cn(CCOCCNc4cccc5c4C(=O)N(C4CCC(=O)NC4=O)C5=O)nn3)c2)c(-c2ccc(F)cc2)n1CC[C@@H](O)C[C@@H](O)CC(=O)O (stereo partly drawn)
300 nM	CC(C)c1c(C(=O)Nc2ccccc2)c(-c2cccc(OCCCc3cn(CCCCCOCC#Cc4cccc5c4CN(C4CCC(=O)NC4=O)C5=O)nn3)c2)c(-c2ccc(F)cc2)n1CC[C@@H](O)C[C@@H](O)CC(=O)O (stereo partly drawn)
> 3000 nM	CC(C)c1c(C(=O)Nc2ccccc2)c(-c2cccc(OCCCc3cn(CCCOCCCc4cccc5c4CN(C4CCC(=O)NC4=O)C5=O)nn3)c2)c(-c2ccc(F)cc2)n1CC[C@@H](O)C[C@@H](O)CC(=O)O (stereo partly drawn)
> 3000 nM	CC(C)c1c(C(=O)Nc2ccccc2)c(-c2cccc(OCCCc3cn(CCCOCC#Cc4cccc5c4CN(C4CCC(=O)NC4=O)C5=O)nn3)c2)c(-c2ccc(F)cc2)n1CC[C@@H](O)C[C@@H](O)CC(=O)O (stereo partly drawn)
> 3000 nM	CC(C)c1c(C(=O)Nc2ccccc2)c(-c2cccc(OCCCc3cn(CCOCCOCCOCCNc4ccc5c(c4)C(=O)N(C4CCC(=O)NC4=O)C5=O)nn3)c2)c(-c2ccc(F)cc2)n1CC[C@@H](O)C[C@@H](O)CC(=O)O (stereo partly drawn)
400 nM	CC(C)c1c(C(=O)Nc2ccccc2)c(-c2cccc(OCCCCc3cn(CCOCCOCCOCCOCCNc4cccc5c4C(=O)N(C4CCC(=O)NC4=O)C5=O)nn3)c2)c(-c2ccc(F)cc2)n1CC[C@@H](O)C[C@@H](O)CC(=O)O (stereo partly drawn)
3000 nM	CC(C)c1c(C(=O)Nc2ccccc2)c(-c2cccc(OCCCCCc3cn(CCOCCNc4cccc5c4C(=O)N(C4CCC(=O)NC4=O)C5=O)nn3)c2)c(-c2ccc(F)cc2)n1CC[C@@H](O)C[C@@H](O)CC(=O)O (stereo partly drawn)
> 3000 nM	CC(C)c1c(C(=O)Nc2ccccc2)c(-c2cccc(OCCCc3cn(CCOCCOCCOCCNc4cccc5c4C(=O)N(C4CCC(=O)NC4=O)C5=O)nn3)c2)c(-c2ccc(F)cc2)n1CC[C@@H](O)C[C@@H](O)CC(=O)O (stereo partly drawn)
> 3000 nM	CC(C)c1c(C(=O)Nc2ccccc2)c(-c2cccc(OCCCc3cn(CCOCCOCCNc4cccc5c4C(=O)N(C4CCC(=O)NC4=O)C5=O)nn3)c2)c(-c2ccc(F)cc2)n1CC[C@@H](O)C[C@@H](O)CC(=O)O (stereo partly drawn)
> 3000 nM	CC(C)c1c(C(=O)Nc2ccccc2)c(-c2cccc(OCCCc3cn(CCOCCCc4cccc5c4CN(C4CCC(=O)NC4=O)C5=O)nn3)c2)c(-c2ccc(F)cc2)n1CC[C@@H](O)C[C@@H](O)CC(=O)O (stereo partly drawn)
> 3000 nM	CCN1C(=O)CCC(N2C(=O)c3cccc(NCCOCCOCCOCCOCCn4cc(CCCOc5cccc(-c6c(C(=O)Nc7ccccc7)c(C(C)C)n(CC[C@@H](O)C[C@@H](O)CC(=O)O)c6-c6ccc(F)cc6)c5)nn4)c3C2=O)C1=O (stereo partly drawn)
> 3000 nM	CC(C)c1c(C(=O)Nc2ccccc2)c(-c2cccc(OCCCc3cn(CCCCOCCCc4cccc5c4CN(C4CCC(=O)NC4=O)C5=O)nn3)c2)c(-c2ccc(F)cc2)n1CC[C@@H](O)C[C@@H](O)CC(=O)O (stereo partly drawn)
2300 nM	CC(C)c1c(C(=O)Nc2ccccc2)c(-c2cccc(OCCCc3cn(CCCCCOCCCc4cccc5c4CN(C4CCC(=O)NC4=O)C5=O)nn3)c2)c(-c2ccc(F)cc2)n1CC[C@@H](O)C[C@@H](O)CC(=O)O (stereo partly drawn)
> 3000 nM	CC(C)c1c(C(=O)Nc2ccccc2)c(-c2cccc(OCCCCCc3cn(CCOCCOCCOCCOCCNc4ccc5c(c4)C(=O)N(C4CCC(=O)NC4=O)C5=O)nn3)c2)c(-c2ccc(F)cc2)n1CC[C@@H](O)C[C@@H](O)CC(=O)O (stereo partly drawn)
> 3000 nM	CC(C)c1c(C(=O)Nc2ccccc2)c(-c2cccc(OCCCCc3cn(CCOCCNc4cccc5c4C(=O)N(C4CCC(=O)NC4=O)C5=O)nn3)c2)c(-c2ccc(F)cc2)n1CC[C@@H](O)C[C@@H](O)CC(=O)O (stereo partly drawn)
600 nM	CC(C)c1c(C(=O)Nc2ccccc2)c(-c2cccc(OCCCc3cn(CCCCCCCOCCCc4cccc5c4CN(C4CCC(=O)NC4=O)C5=O)nn3)c2)c(-c2ccc(F)cc2)n1CC[C@@H](O)C[C@@H](O)CC(=O)O (stereo partly drawn)
